Results reported in PubChem BioAssay AID617 (SRMLSC, 2007).

Tested on: E. coli BW25113 ΔtolC growth inhibition, OD615
Experiment: E. coli ΔtolC antibacterial growth inhibition – strain BW25113 ΔtolC::kan, dose response (AID 617)
Procedure, shortened: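 Test system: E. coli BW25113 ΔtolC::kan bacteria / Buffer or medium: kanamycin-containing LB broth, 50 µg/mL / Compound: serial dilution series of compound / Incubation: bacterial growth with compound for 20 h, 37 °C / Measured by: OD615 / Read-out basis: growth-inhibition IC50 from four-parameter logistic curve, bounds set to 0% and 100%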

| Compound | IC50 [µM] |
| --- | --- |
| CC1CCN(c2nc3ccccc3nc2C(C#N)S(=O)(=O)c2ccccc2)CC1 (stereo not given) | 9.39 |
| CCCCn1c(N2CCC(Cc3ccccc3)CC2)nc2c1c(=O)[nH]c(=O)n2C | 5.96 |
| COc1ccc(-n2c(COc3ccccc3)nnc2SCc2ccc(C#N)cc2)cc1 | 14.2 |
| COc1ccc(S(=O)(=O)n2cnc3cc(C)c(C)cc32)cc1C | 13.6 |
| Fc1ccc(Cn2nnnc2C(c2cccs2)N2CCCCCC2)cc1 (stereo not given) | 10.5 |
| CCn1cc(C(=O)NC2CCCCC2C)c(=O)c2ccc(C)nc21 (stereo not given) | 5.31 |
| COc1cc(NS(=O)(=O)c2ccc(Br)cc2)c(OC)cc1NC(=O)c1ccco1 | 25.3 |
| CN(Cc1ccccc1)c1nc2c(c(=O)n(C)c(=O)n2C)n1CCCc1ccccc1 | 7.51 |
| CCCCCCN=C(CC)c1c(O)n(CCCC)c(=O)[nH]c1=O | 11.8 |
| Cc1ccccc1C1=NCC(=O)N(CC(=O)NCc2ccco2)c2sc3c(c21)CCCC3 | 28.6 |
| CSc1nc2ccc(NS(=O)(=O)c3ccc4c(c3)OCCO4)cc2s1 | 2.88 |
| Cc1ccc(S(=O)(=O)N(Cc2ccccc2)Cc2ccco2)cc1 | 10.8 |
| CCOC(=O)C1=C(C)NC(SCC(=O)Nc2cc(C)on2)=C(C#N)C1c1cccs1 (stereo not given) | 11 |
| N#CC(C#N)=c1ccc2c(c1)N1C3=C(CCCC3)CC3CCCCC31N=2 (stereo not given) | 75.6 |
| Cc1ccc(-c2nnn(CC(=O)N(Cc3ccco3)C(C(=O)NC(C)(C)C)c3cccs3)n2)o1 (stereo not given) | 23.3 |
| O=C(Nc1nc(-c2ccccn2)cs1)C1COc2ccccc2O1 (stereo not given) | 0.97 |
| CCC(C)(C)n1nnnc1CN(Cc1ccc(Cl)cc1)Cc1ccco1 | 12.6 |
| CCCn1c2ccccc2c2nc3ccccc3nc21 | 73.4 |
| Cc1ccc(OCc2nc(C#N)c(NCc3ccc4c(c3)OCO4)o2)cc1 | 6.03 |
| O=C(Nc1nc(SCc2ccc(F)cc2)ns1)c1ccco1 | 4.2 |
| CCc1nc2ccccc2c(=O)n1NC(=O)c1c(O)c2cccc3c2n(c1=O)CCC3 | 12.2 |
| COc1cc(-c2nnc(SCc3ccccc3Cl)o2)cc(OC)c1OC | 10.2 |
| O=C(NCc1ccccc1)c1c[nH]c2ccc(S(=O)(=O)Nc3ccc4c(c3)OCCO4)cc2c1=O | 9.4 |
| CCCN(CCC)c1nc2ccccc2nc1C(C#N)C(=O)OCCOC (stereo not given) | 15.7 |
| Cc1ccc(C(C)C)c(Oc2nnnn2-c2ccccc2)c1 | 14.7 |
| O=C(NC1CCCCC1)c1sc(=S)n2c1[nH]c(=O)c1ccccc12 | 0.83 |
| CCOC(=O)c1cnc(-n2nc(C)cc2C)nc1NCc1ccccc1 | 0.68 |

| Compound | IC50 [µM] |
| --- | --- |
| Cc1cc(SCC#N)n2nc(C)c(-c3ccccc3)c2n1 | 48.5 |
| CCN(CCNC(=O)C1CCN(Cc2nc(-c3cccc(Cl)c3)oc2C)CC1)c1ccccc1 | 8.04 |
| Cc1c(C(=O)OC2CCCC2C)[nH]c2c1C(=O)CCC2 (stereo not given) | 0.38 |
| O=c1n(Cc2ccc(Cl)cc2)c2sc3c(c2c2ncnn12)CCCC3 | 7.35 |
| COc1ccc2[nH]c3c(=O)n(CCCCC(=O)N4CCCC4)c(=S)[nH]c3c2c1 | 0.75 |
| Cc1n[nH]c(C)c1S(=O)(=O)N(CC(=O)Nc1ccc2c(c1)OCCO2)c1ccc(C(C)C)cc1 | 19.3 |
| CCOC(=O)N1CCN(c2nc3ccccc3nc2C(C#N)S(=O)(=O)c2ccc(C)cc2)CC1 (stereo not given) | 7.88 |
| CCn1c(C(=O)N2CCC(C(=O)NCCCSC3CCCCC3)CC2)cc2sccc21 | 6.22 |
| COc1ccc(NS(=O)(=O)c2cc(C)ccc2NC(=O)c2cc(C)oc2C)cc1 | 58.6 |
| CCOC(=O)N1CCN(c2nc(N(c3ccccc3)c3ccccc3)nc(-n3ccnc3)n2)CC1 | 20.3 |
| COc1ccc(NC(=O)c2cc(-c3cc(C)cc(C)c3O)n[nH]2)cc1Cl | 1.95 |
| CCOC(=O)N1CCC(c2cc(=O)n3[nH]c(C)c(-c4ccc(F)cc4)c3n2)CC1 | 1.68 |
| CCc1nc2sc3ccccc3c(=O)c2c(=O)n1Cc1ccco1 | 17.1 |
| CCOC(=O)c1sc(NC(=O)CSc2n[nH]c(-c3ccccc3)n2)c(C#N)c1C | 1.69 |
| C(=C\c1ccccc1)/CSc1nnc(-c2ccccn2)n1Cc1ccco1 | 12 |
| Cc1cc(C)c2cc(CN(CCO)C(c3nnnn3Cc3ccc(F)cc3)C(C)C)c(=O)[nH]c2c1 (stereo not given) | 21.7 |
| N#Cc1nc(COc2ccc(Cl)cc2)oc1N1CCCCCC1 | 8.68 |
| COc1ccccc1-c1nnc2sc(COc3ccc(Cl)cc3)nn12 | 16.4 |
| Cc1cc(NC(=O)c2ccccc2)sc1C | 5.59 |
| CCOC(=O)CSC1=C(C#N)C(c2ccco2)C(C(=O)Nc2cccc(C(F)(F)F)c2)=C(C)N1 (stereo not given) | 9.34 |
| CCCCc1ccc(C2C(C#N)=C(N)SC(N)=C2C#N)s1 | 13.8 |
| CC1CCc2cc(F)ccc2N1C(=O)c1cc2nc(-c3ccco3)cc(C(F)(F)F)n2n1 (stereo not given) | 11.2 |
| CCOC(=O)c1cnc(-n2nc(C)cc2C)nc1NC(C)c1ccccc1 (stereo not given) | 2.76 |
| Cc1nc2c(C(=O)NCCC3=CCCCC3)c[nH]n2c(=O)c1Cl | 8.36 |
| Cc1cc(C)c(C#N)c(N2CCN(CCOc3ccc(Cl)cc3)CC2)n1 | 10.4 |
| CCN(c1ccccc1)S(=O)(=O)c1ccc(NCC2COc3ccccc3O2)nc1 (stereo not given) | 14.8 |
| Cc1ccccc1Cn1nc(C)c(NC(=O)c2noc3c2CC(C(C)(C)C)CC3)c1C (stereo not given) | 9.29 |

| Compound | IC50 [µM] |
| --- | --- |
| COC(=O)c1c(NC(=O)Cc2cccs2)sc2c1CCCC2 | 8.83 |
| CC(C)(C)c1ccc(-c2nnc(SCCC#N)n2C2CCCC2)cc1 | 15.8 |
| CCc1cc2c(N3CCN(c4ccccc4)CC3)ncnc2s1 | 13.6 |
| COC(=O)c1sc(N2C(=O)C(O)=C(C(=O)c3ccc(C)o3)C2c2ccc(F)cc2)nc1C (stereo not given) | 15.6 |
| CCN1C(=O)CSC1=NC1C2CC3CC(C2)CC1C3 (stereo not given) | 33.5 |
| Cn1c(=O)n(CCc2ccccc2)c(=O)c2c1nc1n2CCCN1CCc1ccccc1 | 10.5 |
| O=C(COn1nnc2ccc(C(F)(F)F)cc21)Nc1nnc(-c2ccccc2)o1 | 0.64 |
| CCc1c(C)nc2cc(-c3cc(OC)cc(OC)c3)nn2c1N1CCCC1 | 25.5 |
| CCN(CC)S(=O)(=O)c1ccc2[nH]cc(C(=O)NCCC3=CCCCC3)c(=O)c2c1 | 5.15 |
| OCCN(CCO)c1nc(N2CCCCC2)c2nc(N(CCO)CCO)nc(N3CCCCC3)c2n1 | 1.38 |
| Cc1ccc(C(=O)Nc2nc(COc3ccccc3)cs2)s1 | 101 |
| CCN(CCCNC(=O)CCc1nc(-c2ccc(C)cc2)no1)c1cccc(C)c1 | 68.8 |
| CCN(CC)c1ccc(-c2nn3c(-c4n[nH]c5c4CCC5)nnc3s2)cc1 | 20.8 |
| Cc1ccc(NC(=O)CSC2=C(C#N)C(c3ccco3)C3=C(CC(C)(C)CC3=O)N2)cc1 (stereo not given) | 8.92 |
| c1ccc(CSc2nnc(-c3ccco3)c(-c3ccco3)n2)cc1 | 11.1 |
| O=c1c2c(nc3n1CCCCC3)-c1ccccc1CC21CCCC1 | 14.1 |
| COc1ccc(OC)c(S(=O)(=O)n2cnc3cc(C)c(C)cc32)c1 | 11.4 |
| CC(C)C(C(=O)NCc1ccco1)N(C(=O)CNS(=O)(=O)c1ccc(Cl)cc1)C1CCCC1 (stereo not given) | 24.8 |
| CCCCn1c(=O)n(Cc2cccc(F)c2)c(=O)c2c1ncn2Cc1ccco1 | 14.8 |
| Cc1nc2nc(COc3ccccc3)[nH]n2c(=O)c1Cc1ccccc1 | 1.32 |
| CCCCCc1cc(O)c2c(C)cc(=O)oc2c1 | 2.16 |
| CC(C)(C)NC(=O)C(c1ccco1)N(C(=O)Cn1nnc(-c2ccc(F)cc2)n1)c1cccc(F)c1 (stereo not given) | 20.9 |
| CCOC(=O)c1cn(CC)c2cc(N3CCCCC3)c(F)cc2c1=O | 3.42 |
| CCCCCn1c(SCCC(C)C)nc2c1c(=O)[nH]c(=O)n2C | 38 |
| CCCOc1nc2c(c(=O)n(C)c(=O)n2C)n1Cc1cccc2ccccc12 | 28.2 |
| CCCCC(CC)CNC(=O)c1[nH]c(C)c(C(C)=O)c1C (stereo not given) | 1.28 |
| COc1ccc(-c2csc(NCc3ccco3)n2)cc1C | 23.2 |

| Compound | IC50 [µM] |
| --- | --- |
| CC(C)Cn1c(=O)c(C(=O)Nc2cnccn2)c(O)c2ccccc21 | 14 |
| O=C(CCCOc1ccc(Cl)cc1Cl)N1CCN(c2ccccn2)CC1 | 6.04 |
| CC(C)C1O/C(=N/C(=O)Nc2ccc(Cl)c(Cl)c2)NC1=O (stereo not given) | 2.07 |
| COc1ccccc1Cc1nc(-c2ccc(Br)o2)no1 | 19.7 |
| O=C(c1cccc(F)c1)N1CCN(C(=O)c2cc(-c3ccc(Cl)cc3Cl)on2)CC1 | 9.75 |
| O=c1ccsn1Cc1ccccc1 | 3.15 |
| COc1ccc(OCC(O)CNc2ccc(Br)cc2)cc1 (stereo not given) | 12.7 |
| CSc1nc(-c2ccccc2)nc(N2CCCC2)c1C(C)=O | 12.7 |
| O=C(c1ccc(COc2ccccc2Cl)o1)N1CCN(c2ccccc2)CC1 | 8.64 |
| COc1ccc(-c2noc(Cc3ccc(Cl)cc3)n2)cc1OC | 75 |
| Cn1c(=O)c2c(SCc3cccnc3)nc(CC(C)(C)C)nc2n(C)c1=O | 8.18 |
| CCn1cc(C(=O)O)c(=O)c2cnc(N3CCN(C(=O)Nc4ccccc4)CC3)nc21 | 1.01 |
| CCC(=O)N1CCN(c2cc3c(cc2F)c(=O)c(C(=O)O)cn3CC)CC1 | < 0.2 |
| COc1cc(S(=O)(=O)N2CCC(O)(c3cccc(C(F)(F)F)c3)CC2)ccc1-n1cnnn1 | 11.1 |
| O=C(OC1CCCCC1)c1ccc(NC(=O)c2ccco2)cc1 | 6.09 |
| CCC(Sc1nnc(-c2ccc(C)c(Cl)c2)n1CC)C(=O)Nc1nccs1 (stereo not given) | 14.9 |
| CCOC(=O)c1c(NC(=O)CN(CC)CC)sc2c1CCC2 | 13.8 |
| C(=C\c1ccccc1)/CN1CCN(c2ncnc3c2oc2ccccc23)CC1 | 10.2 |
| CC(C)OCCCNc1ncnc2c1[nH]c1ccccc12 | 5.88 |
| O=C(Nc1nnc(C2CC2)s1)c1cc(-c2ccccc2)nn1-c1ccccc1 | 6.41 |
| O=C(CN1CCN(S(=O)(=O)c2ccc(F)cc2)CC1)Nc1ccc(Cl)c(C(F)(F)F)c1 | 9.07 |
| CCCN(CCC)C(=O)CSc1nc2ccccc2c(=O)n1C1CCCC1 | 14.2 |
| C=CCn1c(SCC(=O)Nc2ccc3c(c2)CCC3)nnc1-c1cccs1 | 53.8 |
| O=S(=O)(Nc1ccc2oc(-c3ccccc3)nc2c1)c1ccccc1 | 9.38 |
